{"source": "ChEMBL document CHEMBL1250442", "about": "“Inhibiting gene expression at transcription start sites in chromosomal DNA with antigene RNAs” (Nat Chem Biol, 2005)", "key": {"T47D [1]": {"test_system": "T47D", "test": "Inhibition of PR-A mRNA gene expression in human T47D cells at 100 nM by syber green assay", "type": "functional", "method_in_brief": "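T47D cells plated at 80,000/well without antibiotics two days before Oligofectamine transfection with agRNA duplex (25 or 100 nM final); medium changed at 24 h, harvest day 5 unless stated otherwise. TRIzol total RNA; PR mRNA by real-time PCR with SYBR Green: 50 °C 2 min, 95 °C 10 min, 40 cycles 95 °C 15 s/60 °C 1 min.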"}, "T47D [2]": {"test_system": "T47D", "test": "Inhibition of PR-B gene expression in human T47D cells harboring inactive DNA methyltransferase-1 at 100 nM by syber green assay", "type": "functional, cell-based"}, "T47D [3]": {"test_system": "T47D", "test": "Inhibition of PR-A gene expression in human T47D cells harboring inactive DNA methyltransferase-1 at 100 nM by syber green assay", "type": "functional, cell-based"}, "T47D [4]": {"test_system": "T47D", "test": "Inhibition of PR-A gene expression in human T47D cells at 25 nM by syber green assay in presence of 10 nM estradiol", "type": "functional, cell-based"}, "T47D [5]": {"test_system": "T47D", "test": "Inhibition of PR-B mRNA gene expression in human T47D cells at 100 nM by syber green assay", "type": "functional", "method_in_brief": "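T47D cells in RPMI-1640 with 10% FBS, NEAA, insulin, 37 °C, 5% CO2. Plated two days before transfection without antibiotics. Oligofectamine-mediated duplex RNA transfection at 100 nM final, medium changed at 24 h, harvest five days post-transfection. Total RNA extracted with TRIzol. hPR mRNA quantified by SYBR Green qPCR: 50 °C 2 min, 95 °C 10 min, then 40 cycles of 95 °C 15 s / 60 °C 1 min.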"}, "T47D [6]": {"test_system": "T47D", "test": "Inhibition of PR-B gene expression in human T47D cells at 25 nM by syber green assay in presence of 10 nM estradiol", "type": "functional, cell-based"}}, "note": "Calls of active or inactive are those of the source. The rule behind the calls is not given here."}
{"smiles": "Cc1cn([C@H]2C[C@H](OP(=O)(O)OC[C@H]3O[C@@H](n4cc(C)c(=O)[nH]c4=O)C[C@@H]3O)[C@@H](COP(=O)(O)O[C@H]3[C@@H](O)[C@H](n4ccc(N)nc4=O)O[C@@H]3COP(=O)(O)O[C@H]3[C@@H](O)[C@H](n4cnc5c(=O)[nH]c(N)nc54)O[C@@H]3COP(=O)(O)O[C@H]3[C@@H](O)[C@H](n4cnc5c(N)ncnc54)O[C@@H]3COP(=O)(O)O[C@H]3[C@@H](O)[C@H](n4ccc(N)nc4=O)O[C@@H]3COP(=O)(O)O[C@H]3[C@@H](O)[C@H](n4cnc5c(N)ncnc54)O[C@@H]3COP(=O)(O)O[C@H]3[C@@H](O)[C@H](n4ccc(N)nc4=O)O[C@@H]3COP(=O)(O)O[C@H]3[C@@H](O)[C@H](n4ccc(N)nc4=O)O[C@@H]3COP(=O)(O)O[C@H]3C[C@H](n4ccc(=O)[nH]c4=O)O[C@@H]3COP(=O)(O)O[C@H]3[C@@H](O)[C@H](n4cnc5c(=O)[nH]c(N)nc54)O[C@@H]3COP(=O)(O)O[C@H]3[C@@H](O)[C@H](n4cnc5c(N)ncnc54)O[C@@H]3COP(=O)(O)O[C@H]3[C@@H](O)[C@H](n4cnc5c(=O)[nH]c(N)nc54)O[C@@H]3COP(=O)(O)O[C@H]3[C@@H](O)[C@H](n4ccc(N)nc4=O)O[C@@H]3COP(=O)(O)O[C@H]3[C@@H](O)[C@H](n4cnc5c(=O)[nH]c(N)nc54)O[C@@H]3COP(=O)(O)O[C@H]3[C@@H](O)[C@H](n4ccc(N)nc4=O)O[C@@H]3COP(=O)(O)O[C@H]3[C@@H](O)[C@H](n4ccc(=O)[nH]c4=O)O[C@@H]3COP(=O)(O)O[C@H]3[C@@H](O)[C@H](n4ccc(N)nc4=O)O[C@@H]3CO[PH](=O)O[C@H]3[C@@H](O)[C@H](n4ccc(=O)[nH]c4=O)O[C@@H]3COP(=O)(O)O[C@H]3[C@@H](O)[C@H](n4ccc(N)nc4=O)O[C@@H]3COP(=O)(O)O[C@H]3[C@@H](O)[C@H](n4ccc(=O)[nH]c4=O)O[C@@H]3CO)O2)c(=O)[nH]c1=O", "note": "(stereo partly specified)", "values": [{"measurement": "inhibition at 0.1 µM", "setting": "T47D [1]", "result": "< 20", "unit": "%"}, {"measurement": "inhibition", "setting": "T47D [2]", "result": "Active"}, {"measurement": "inhibition", "setting": "T47D [3]", "result": "Active"}, {"measurement": "inhibition", "setting": "T47D [4]", "result": "Active"}, {"measurement": "inhibition at 0.1 µM", "setting": "T47D [5]", "result": "< 20", "unit": "%"}, {"measurement": "inhibition", "setting": "T47D [6]", "result": "Active"}]}
